Assay results collected from several papers.
Compare with care: the assays were run in different laboratories.

c1ccc(-c2nc(N3CCC(c4ccccn4)C3)c3ccccc3n2)nc1 (stereo not drawn)
Tmax (female BALB/c mouse, plasma; oral, 50 mg/kg): 78 min

CC(C)(C)c1ccc(O)c(CN(Cc2cc(C(C)(C)C)ccc2O)C2CCC(NC(N)=O)CC2)c1 (stereo not drawn)
Tmax (male C57BL/6 mouse, plasma; oral, 10 mg/kg, single dose): 30 min

CNCCN(C)c1cc(C#N)cc(CCc2cc(C)cc(N)n2)c1
Tmax (male BALB/c mouse, brain; oral, 10 mg/kg): 240 min

Cc1ccc(NC(=O)c2ccc(CN3CCN(C)CC3)cc2)cc1Nc1nccc(-c2cncc(-c3oncc3C)c2)n1
Tmax (male C57BL/6 mouse, plasma; oral, 100 mg/kg/day): 240 min

CC=Cc1ccc(O)c(OC)c1
Tmax (mouse, brain; intranasal, 100 mg/kg): 5 min

Cc1cc(Nc2ccc3ccccc3c2)n2ncnc2n1
Tmax (male Swiss mouse, plasma; oral, 50 mg/kg, single dose): 30 min

COc1nc(-c2cc(C)c(N[C@@H](C)c3c(F)cc(F)cc3F)nn2)ccc1-n1cnc(C)c1
Tmax (male CD-1 mouse, plasma; oral, 5 mg/kg, single dose): 120 min

CC(C)NC(=O)COc1cccc(-c2nc(Nc3ccc4[nH]ncc4c3)c3ccccc3n2)c1
Tmax (male C57BL/6 mouse, plasma; oral, 100 mg/kg): ≤ 120 min

COc1nc(-c2cc(C)c(N[C@@H](C)c3ccc(F)cc3)nn2)ccc1-n1cnc(C)c1
Tmax (male CD-1 mouse, plasma; oral, 5 mg/kg, single dose): 60 min

CN1CCC[C@H](CN2c3ccccc3Sc3ccccc32)C1.Cl
Tmax (mouse, plasma; intraperitoneal, 32 mg/kg, single dose): 60 min

COC(=O)CN(CCCc1ccccc1)CC(=O)N[C@@H](Cc1c[nH]cn1)c1nc(C)no1
Tmax (male C57BL/6 mouse, plasma; intraperitoneal, 30 mg/kg): 10 min

CN1C(=O)c2ccccc2[S@+]([O-])c2ccc(C(=O)NCCc3cccs3)cc21
Tmax (male C57BL/6 mouse, plasma; intraperitoneal, 30 mg/kg, single dose): 15 min

[Cl-].c1csc([I+]c2cccs2)c1
Tmax (mouse, plasma; intraperitoneal): ≤ 1 min

CCc1ccc(Cc2cc([C@@H]3O[C@H](CO)[C@@H](O)[C@H](O)[C@H]3O)cc3c2CCC3)cc1
Tmax (male C57BL/6 mouse, plasma; oral, 3 mg/kg): 30 min

CSc1cc(Oc2ccnc3[nH]c(=O)cnc23)ccc1NC(=O)Nc1cc(C(C)(C)C)nn1-c1ccccc1
Tmax (BALB/c mouse, plasma; oral, 10 mg/kg): 180 min

CCc1cc(C(=O)NC)c2nccc(N3CCc4c(cc(Cn5ccnc5)cc4-c4cn(C)nc4C(F)(F)F)C3=O)c2c1
Tmax (male CD-1 mouse, plasma; oral, 150 mg/kg): 30 min

C=CC(=O)N1CC2CC(n3nc(-c4ccc(C(=O)Nc5ccccn5)cc4)c4c(N)ncnc43)CC2C1 (stereo not drawn)
Tmax (SCID mouse, plasma; oral, 3 mg/kg): 15 min

Cc1noc([C@H](Cc2c[nH]cn2)NC(=O)CN(CCCc2ccccc2)CC(=O)O)n1
Tmax (male C57BL/6 mouse, plasma; intraperitoneal, 30 mg/kg): 10 min

COc1ccc2nccc(N3CCc4c(cc(Cn5ccnc5)cc4-c4cn(C)nc4C(F)(F)F)C3=O)c2c1
Tmax (male CD-1 mouse, plasma; oral, 10 mg/kg): 42 min

O=S(=O)(c1ccc(-c2ccc3nccc(Nc4ccncn4)c3c2)cc1)N1CCOCC1
Tmax (female BALB/c mouse, brain; intraperitoneal, 10 mg/kg): 15 min

COc1ccc2c3c1O[C@H]1C[C@@H](OC(=O)c4ccccc4)C=C[C@@]31CCN(C)C2
Tmax (mouse, blood; intravenous, 3 mg/kg): 3 min

CNC(=O)c1cc(Oc2ccc(NC(=O)Nc3ccc(Cl)c(C(F)(F)F)c3)c(F)c2)ccn1
Tmax (male mouse, plasma; oral, 10 mg/kg, single dose): 162 min

COc1ccc(C(O)COc2ccc(-c3csc(-c4ccc(OCC(O)c5ccc(OC)c(OC)c5)cc4)n3)cc2)cc1OC (stereo not drawn)
Tmax (C57BL/6 mouse, plasma; oral, 10 mg/kg): 60 min

CCc1cc(OC)c2nccc(N3CCc4c(cc(Cn5ccnc5)cc4-c4cn(C)nc4C(F)(F)F)C3=O)c2c1
Tmax (male CD-1 mouse, plasma; oral, 50 mg/kg): 42 min

Cc1cc(Nc2ccc(S(F)(F)(F)(F)F)cc2)n2ncnc2n1
Tmax (male Swiss mouse, plasma; oral, 100 mg/kg, single dose): 120 min

Cc1cc(NC(=O)c2cccc3cc(-c4cccc5[nH]nc(N)c45)ccc23)ccc1F
Tmax (male CD-1 mouse, brain; oral, 10 mg/kg): 120 min

CS(=O)(=O)CCNCc1ccc(-c2ccc3ncnc(Nc4ccc(OCc5cccc(F)c5)c(Cl)c4)c3c2)o1
Tmax (nude mouse, plasma; oral, 50 mg/kg, single dose): 60 min
